In the RNAGym collection of RNA variant scans (doi:10.1126/science.aae0568) one finds yeast fitness data, which are given here for 37 variants.

Fewer inactive variants are shown than the library holds. Some results are limits rather than exact numbers.

First the molecules themselves.
B1: tRNA (parent)
chain: GUUCCGUUGGCGUAAUGGUAACGCGUCUCCCUCCUAAGGAGAAGACUGCGGGUUCGAGUCCCGUACGGAACG

The variants in this data set derive from B1. Put plainly: yeast fitness relative to wild type (ratio to wild type); higher = fitter; tRNA-Arg(CCU), competitive growth, 37 C, YPD. The gist of the method: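 Changes in genotype frequencies gave Darwinian fitness relative to wild type. Frequencies were read by 100-nucleotide paired-end sequencing of gene amplicons before and after pooled Saccharomyces cerevisiae strains, carrying tRNA-Arg(CCU) gene variants at the native locus, were competed in YPD at 37°C for 24 hours in six replicates. A genotype was kept only with ≥ 100 starting reads, and estimates < 0.5 were set to 0.5.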
Take GUUCCGUUGCCGUAAUGGUGACGCGUCUCCCUCCUAAGGAGAAGACUGCGGGUUCGAGUCCCGUACGGAACG [G10C A20G]: the yeast fitness came out at 0.775.

Consider GUUCCGUUGCCGUAAUGGUAACGCGUCUCCCUCCUAAGGAGAAGACUGCGGGUUCGAGUCCCGUACGGAACG [G10C], for which the yeast fitness was found to be 0.661.

In the case of GUUCCGUUGCCGUAGUGAUAACGCGUCUCCCUCCAAAGGAGAAAACUGCGGGUUCGAGUCCCGUACGGAACG [G10C A15G G18A U35A G44A], the yeast fitness is at most 0.5.

With GUUCCGUUGCCGUAAUGGUAGCGCGUCUCCCUCCUAAGGAGAAGACUGCGGGUUCGAGUCCCGUACGGAACG [G10C A21G], the yeast fitness is 0.633.

On to GUUCCGUUGACGUAAUGGUAACGCGUCUCCCUCCUAAGGAGAAGACUGCGGGUGCGAGUCCCGUACGGAACG [G10A U54G], for which the yeast fitness is at most 0.5.

GUUCCGUUGCCGUUAUGGUAACGCGUCUCCCUCCUAAGGAGAAGACUGCGAGUUCGAGUCCUGUACGGAACG [G10C A14U G51A C62U]: the yeast fitness is at most 0.5.

GUUCCGUUGCCGUGAUGGUAACGCGUCUCCCUCCUAAGGAGAAGACUGCGGGUUCGAGUCCCGUACGGAACG [G10C A14G]: the yeast fitness was determined as 0.569.

On to GUUCCGUUGCCGUUAUGGUAACGCGUCUCCCUCCUAAGGAGAAGACUGCGGGUUCGAGUCCCGUACGGAACG [G10C A14U], for which the yeast fitness amounted to 0.546.

Take GUUCCGUUGCCGUAAUGGUAACGCGUCUCCCUCCUAAGGGGAAGACUGCGGGUUCGAGUCCCGUACGGAACG [G10C A40G]: the yeast fitness worked out at 0.588.

GUUCCGUUGCCGUUAUGGUAACGCGUCUCCCUCCUAAGGAGAAGACUGCGGGUUCGAGUCCCGUAUGGAACG [G10C A14U C66U]: the yeast fitness was at most 0.5.

Take GUUCCGUUGCCGUCAUGGUAACGCGUCUCCCUCCUAAGGAGAAGACUGCGGGUUCGAGUCACGUACAGCACG [G10C A14C C61A G67A A69C]: the yeast fitness was at most 0.5.

Consider GUUCCGUUGCCGUAAUGGUAACGCGUCUCCCUCCUAAGGAGUAGACUGCGGGUUCGAGUCUUGUACGGAACG [G10C A42U C61U C62U], for which the yeast fitness is at most 0.5.

As for GUUCCGUUGCCGUAUUGGUAACGCGUCUGCCUCCUAAGGAGAAGAUUGCGCGUUCGAGUCGCGUACGGAACG [G10C A15U C29G C46U G51C C61G], the yeast fitness is at most 0.5.

As for GUUCCGUUGCCGUAAUGGUACCGCGUCUCGCCCCUAAGGAGAAGACUGCGGGUUCGAGUUCCGUACCGAACG [G10C A21C C30G U32C C60U G67C], the yeast fitness is 0.54.

For the variant GUUCCGUUGCCGUAAUGGUAACGCGUCUCCCUCCUUAGGAGAAGACUGCGGGUUCGAGUGCCGUACGGAACG [G10C A36U C60G], the yeast fitness was at most 0.5.

Take GUUCCGUUGCCGUAAUGGUACGGCGUCUCCCUCCUGAGGAGAAGACUGCGGGUUCGCGUCCCGUACGGAACG [G10C A21C C22G A36G A57C]: the yeast fitness was at most 0.5.

With GUUCCGUUGACGUAAUGGUAACGCGGCUCCCUCCUAAGGAGAAGACUGCGGGUUCGAGUCCCGUACGGAACG [G10A U26G], the yeast fitness is 0.681.

GUUCCGUUGCCGUAAUGGUAACGCGUCUCCCUCCUUAGGAGGAGACUGCGGGUUCAAGGCCCGUACGGAACG [G10C A36U A42G G56A U59G]: the yeast fitness was at most 0.5.

For the variant GUUCCGUUGCCGUCAUGGUAACUCGUCUCCAUGCUAAGGAGAAGACUGCGGGUUCGAGUCCCGUACGGAACG [G10C A14C G23U C31A C33G], the yeast fitness is 0.512.

Take GUUCCGUUGACGUAAUGGUAACGCGUCUCCCUCCUAAGGAGAAGACUGCGGGCUCGAGUCCCGUACGGAACG [G10A U53C]: the yeast fitness came to 0.608.

Turning to GUUCCGUUGACGUAAUGGUAACGCGUCUCCCCCCUAAGGAGAAGACUGCGGGUUCGAGUCCCGUACGGAACG [G10A U32C], the yeast fitness was 0.786.

For GUUCCGUUGACGUAAUGGUAACGCGUCUCCCACCUAAGGAGAAGACUGCGGGUUCGAGUCCCGUACGGAACG [G10A U32A], the yeast fitness was 0.601.

With GUUCCGUUGCCGUAAUGGUAACGCGUCUCCCUCCUAGGGAGAAGACUGUGGAUUGGAGUCCCGUAAGGAACG [G10C A37G C49U G52A C55G C66A], the yeast fitness was at most 0.5.

Turning to GUUCCGUUGACGUAAUGGUAACGCGUCUCCCUCCUAAGGAGAAGACUGCGGGUCCGAGUCCCGUACGAAGCG [G10A U54C G68A A70G], the yeast fitness is at most 0.5.

Regarding GUUCCGUUGACGUAAUGGUAACGCGCCUCCCUCCUAAGGAGAAGACUGCGGGUUCAAGUCCCGUACGGAACG [G10A U26C G56A], the yeast fitness amounted to 0.542.

With GUUCCGUUGCCGUAAUGGUAGCGCGUCUCCCUCCUAAGGAGAAGACUGCGGGUUGGGGUACCGUACGGAACG [G10C A21G C55G A57G C60A], the yeast fitness is at most 0.5.

As for GUUCCGUUGCCGUAAUGGUAACGCGUCUCCCUCCUACGGAGAAGACUGCGGGUUCGAGUGCCGUACGGAACG [G10C A37C C60G], the yeast fitness was at most 0.5.

With GUUCCGUUGCCGUCAUGGUAACGCGUCUCCCUCCUAAGGAGAAGACUGCGGGUUCGAGUCUCGUACGGAACG [G10C A14C C61U], the yeast fitness is at most 0.5.

GUUCCGUUGCCGUAAUGGUACCGCGUCUCUCUCCUAAGGACAAGACUGCGGGUUCGAGUCCCGUACGGAACG [G10C A21C C30U G41C]: the yeast fitness is at most 0.5.

For GUUCCGUUGACGUAAUGGUAACGCGUCUCCCUCCUAAGGAGAAGACUGCGGGUUCGAGCCCCGUACGGAACG [G10A U59C], the yeast fitness worked out at 0.721.

On to GUUCCGUUGCCGUAAUGGUAACGCGUCUCCCUCCUUAGGAGAAGACUGCGGGUUCGAGUCCCGCAUGGACCG [G10C A36U U64C C66U A70C], for which the yeast fitness was at most 0.5.

For GUUCCGUUGCCGUAAUGGUAACGCGUCUCCCUCCUCAGGAGAAGACUGCGGGUUGGAGUCCCGUACGGAACG [G10C A36C C55G], the yeast fitness is at most 0.5.

On to GUUCCGUUGCCGUAAUGGUAACGCGUCUCCCUCCUGAGGAGAAGACUGUGGGUUCGAGUCCCGUACGGAACG [G10C A36G C49U], for which the yeast fitness turned out to be 0.551.

Turning to GUUCCGUUGACGUAAUGGUAACGCGUCUCCCUCCUAAGGAGAAGACGGCGGGUUCGAGUCCCGUCCGGAACG [G10A U47G A65C], the yeast fitness was at most 0.5.

As to GUUCCGUUGCCGUAAUGGUAACGCGUCUCCCUCCUUAGGAGAAGACUGCGGGUUCGAGUCCCGUACGGUACG [G10C A36U A69U], the yeast fitness was at most 0.5.

Consider GUUCCGUUGCCGUAAUGGUAACGCGUCUCCCUCCUCAGGAGAAGACUACGGGUUCGAGUCCUGUACGGAACG [G10C A36C G48A C62U], for which the yeast fitness amounted to 0.555.

Regarding GUUCCGUUGCCGUCAUGGUAACGCGUCUCCCUCCUAAGGAGAAGACUGCGGGUUCGAGUACCGUACGGAACG [G10C A14C C60A], the yeast fitness is at most 0.5.
